# Results: ChEMBL document CHEMBL3994624, “Antimalarial Pyrido[1,2-a]benzimidazoles: Lead Optimization, Parasite Life Cycle Stage Profile, Mechanistic Evaluation, Killing Kinetics, and in Vivo Oral Efficacy in a Mouse Model” (J Med Chem, 2017)
# Calls of active or inactive are those of the source. The rule behind the calls is not given here.
# Experiments:
# Plasmodium berghei [1] = assay: Antimalarial activity against GFP-fused Plasmodium berghei ANKA infected in mouse assessed as mouse mean survival days at 50 mg/kg, po administered once daily for 4 days; format: functional
# In short: (§1)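 P. berghei-infected mice (n=3 per dose) dosed orally once daily on 4 consecutive days at 4, 24, 48 and 72 h after infection; compound in 90/10 Tween80/ethanol (v/v) diluted 10-fold with water. Read-outs were % parasitemia reduction, mean survival time in days and cure; mice with <40% parasitemia reduction euthanized on day 4.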
# Plasmodium berghei [2] = assay: Antimalarial activity against GFP-fused Plasmodium berghei ANKA infected in mouse assessed as reduction in parasitemia at 25 mg/kg, po administered once daily for 4 days by flow cytometry relative to control; format: functional; design: scale not given: the % may be the effect or the level left
# Plasmodium berghei [3] = assay: Antimalarial activity against GFP-fused Plasmodium berghei ANKA infected in mouse assessed as mouse mean survival days at 6 mg/kg, po administered once daily for 4 days; format: functional
# Plasmodium berghei [4] = assay: Antimalarial activity against GFP-fused Plasmodium berghei ANKA infected in mouse assessed as mouse mean survival days at 3 mg/kg, po administered once daily for 4 days; format: functional; in short: as §1
# Plasmodium berghei [5] = assay: Antimalarial activity against GFP-fused Plasmodium berghei ANKA infected in mouse assessed as mouse mean survival days at 12.5 mg/kg, po administered once daily for 4 days; format: functional
# Plasmodium berghei [6] = assay: Antimalarial activity against GFP-fused Plasmodium berghei ANKA infected in mouse assessed as reduction in parasitemia at 6 mg/kg, po administered once daily for 4 days by flow cytometry relative to control; format: functional; design: scale not given: the % may be the effect or the level left
# Plasmodium berghei [7] = assay: Antimalarial activity against GFP-fused Plasmodium berghei ANKA infected in mouse assessed as reduction in parasitemia at 50 mg/kg, po administered once daily for 4 days by flow cytometry relative to control; format: functional; design: scale not given: the % may be the effect or the level left
# In short: (§2)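 P. berghei-infected mice, 3 per group. Compound formulated in 90/10 Tween80/ethanol (v/v), diluted 10-fold with water, given orally once daily at 4, 24, 48 and 72 h post-infection. Outcomes: % parasitemia reduction versus untreated control, mean survival days, and cured/infected. Mice with <40% reduction euthanized on day 4.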
# Plasmodium berghei [8] = assay: Antimalarial activity against GFP-fused Plasmodium berghei ANKA infected in mouse assessed as mouse mean survival days at 25 mg/kg, po administered once daily for 4 days; format: functional
# Plasmodium berghei [9] = assay: Antimalarial activity against GFP-fused Plasmodium berghei ANKA infected in mouse assessed as reduction in parasitemia at 12.5 mg/kg, po administered once daily for 4 days by flow cytometry relative to control; format: functional; design: scale not given: the % may be the effect or the level left
# Plasmodium berghei [10] = assay: Antimalarial activity against GFP-fused Plasmodium berghei ANKA infected in mouse assessed as reduction in parasitemia at 3 mg/kg, po administered once daily for 4 days by flow cytometry relative to control; format: functional; design: scale not given: the % may be the effect or the level left; in short: as §2
# Huh-7 = assay: Cytotoxicity against human HuH7 cells at 1 to 10 uM after 48 hrs by Alamarblue assay; format: cell-based; details: huh-7, 48 h
# Plasmodium berghei [11] = assay: Antimalarial activity against GFP-fused Plasmodium berghei ANKA liver stage infected in HuH7 cells pretreated for 1 hr followed by parasite infection at 1 uM after 48 hrs by luciferase reporter gene assay; format: functional, cell-based
# Plasmodium falciparum [12] = assay: Ratio of IC50 for chloroquine-sensitive Plasmodium falciparum NF54 after 24 hrs to IC50 for chloroquine-sensitive Plasmodium falciparum NF54 after 72 hrs; format: functional
# Ferriprotoporphyrin IX [13] = assay: Inhibition of beta hematin formation in water/NP40/DMSO solution after 5 hrs
# Plasmodium falciparum [14] = assay: Anti-plasmodial activity against chloroquine-sensitive Plasmodium falciparum NF54 by [3H]-hypoxanthine incorporation assay; format: functional
# In short: (§3)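 P. falciparum asexual blood-stage growth inhibition by [3H]hypoxanthine incorporation; chloroquine and artesunate run as reference drugs in every experiment; IC50 given as mean of ≥2 independent experiments.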
# Ferriprotoporphyrin IX [15] = assay: Inhibition of beta hematin formation in ring stage of chloroquine-sensitive Plasmodium falciparum NF54 assessed as decrease in haemozoin level at 0.5 to 3 times IC50 after 36 hrs by UV-vis spectra analysis
# In short: (§4)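 Synchronized ring-stage parasites treated with increasing drug concentrations, then cellular fractionation. Free haem and haemozoin quantified as iron (fg/cell) and compared with untreated control; significance by p-values; parasite survival overlaid.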
# [16] = Kinetic solubility of the compound in FaSSIF at pH 6.5 after 2 hrs by shake flask method; format: physicochemical; details: read-out: Kinetic_solubility
# Plasmodium berghei [17] = assay: Antimalarial activity against GFP-fused Plasmodium berghei ANKA liver stage infected in HuH7 cells pretreated for 1 hr followed by parasite infection after 48 hrs by luciferase reporter gene assay; format: functional, cell-based; details: Huh-7
# [18] = Metabolic stability in Balb/c mouse liver microsomes assessed as compound remaining at 1 uM in presence of NADPH after 30 mins by LC-MS/MS analysis; format: ADME, microsome; details: read-out: Stability
# In short: (§5)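 Mouse and human liver microsomes; % compound remaining after 30 min.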
# Plasmodium falciparum [19] = assay: Anti-plasmodial activity against multidrug resistant Plasmodium falciparum K1 by [3H]-hypoxanthine incorporation assay; format: functional; in short: as §3
# Ferriprotoporphyrin IX [20] = assay: Inhibition of beta hematin formation in ring stage of chloroquine-sensitive Plasmodium falciparum NF54 assessed as increase in free heme level at 0.5 to 3 times IC50 after 36 hrs by UV-vis spectra analysis; in short: as §4
# CHO = assay: Cytotoxicity against CHO cells after by MTT assay; format: cell-based; details: Cricetulus griseus
# [21] = Selectivity index, ratio of IC50 for CHO cells to IC50 for chloroquine-sensitive Plasmodium falciparum NF54; format: toxicity; details: hamster, read-out: Ratio IC50
# In short: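 Selectivity index = IC50 CHO / IC50 PfNF54.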
# Plasmodium berghei [22] = assay: Antimalarial activity against GFP-fused Plasmodium berghei ANKA infected in mouse assessed as mouse mean survival days at 30 mg/kg, po administered once daily for 4 days; format: functional; in short: as §1
# Plasmodium berghei [23] = assay: Antimalarial activity against GFP-fused Plasmodium berghei ANKA infected in mouse assessed as mouse mean survival days at 10 mg/kg, po administered once daily for 4 days; format: functional; in short: as §1
# Plasmodium berghei [24] = assay: Antimalarial activity against GFP-fused Plasmodium berghei ANKA infected in mouse assessed as protection against parasitemia at 30 mg/kg, po administered once daily for 4 days measured 30 days post infection by light microscopy; format: functional, organism-based; in short: as §2
# Mus musculus [25] = assay: AUC (0 to infinity) in C57/Bl6 mouse at 10 mg/kg, po administered via gavage by LC-MS method; format: ADME, organism-based; design: dose 10 mg/kg, route oral, time infinity; details: in vivo
# In short: (§6)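 Mice (n=3) given a single oral dose of 10 mg/kg as a suspension in […] HPMC; plasma sampled over 24 h. Parameters were estimated by nonlinear mixed-effects modelling with a two-compartment disposition model, first-order absorption and elimination.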
# Plasmodium berghei [26] = assay: Antimalarial activity against GFP-fused Plasmodium berghei ANKA infected in mouse assessed as reduction in parasitemia at 30 mg/kg, po administered once daily for 4 days by flow cytometry relative to control; format: functional; design: scale not given: the % may be the effect or the level left; in short: as §2
# [27] = Volume of distribution in C57/Bl6 mouse at 2.5 mg/kg, iv by LC-MS method; format: ADME, organism-based; details: in vivo
# In short: (§7)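 Mice (n=3) given a single intravenous dose of 2.5 mg/kg in dimethylacetamide:polyethylene glycol:propylene glycol/ethanol (4:1) at 1:3:6; 24 h sampling. Parameters were fitted by nonlinear mixed-effects two-compartment model with first-order elimination.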
# [28] = Clearance in C57/Bl6 mouse at 2.5 mg/kg, iv by LC-MS method; format: ADME, organism-based; details: in vivo; in short: as §7
# [29] = Cmax in C57/Bl6 mouse at 10 mg/kg, po administered via gavage by LC-MS method; format: ADME, organism-based; design: dose 10 mg/kg, route oral; details: in vivo; in short: as §6
# [30] = Half life in C57/Bl6 mouse at 10 mg/kg, po administered via gavage by LC-MS method; format: ADME, organism-based; details: in vivo; in short: as §6
# Plasmodium berghei [31] = assay: Antimalarial activity against GFP-fused Plasmodium berghei ANKA infected in mouse assessed as reduction in parasitemia at 10 mg/kg, po administered once daily for 4 days by flow cytometry relative to control; format: functional; design: scale not given: the % may be the effect or the level left; in short: as §2
# Plasmodium falciparum [32] = assay: Ratio of IC50 for chloroquine-sensitive Plasmodium falciparum NF54 early 2/3 stage gametocytes to IC50 for chloroquine-sensitive Plasmodium falciparum NF54 late 4/5 stage gametocytes; format: functional
# In short: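 Early (stage II/III) and late (stage IV/V) gametocytes tested in parallel luciferase reporter assays; stage preference = EG IC50/LG IC50.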
# [33] = Metabolic stability in human liver microsomes assessed as compound remaining at 1 uM in presence of NADPH after 30 mins by LC-MS/MS analysis; format: ADME, microsome; details: read-out: Stability; in short: as §5
# Plasmodium falciparum [34] = assay: Anti-plasmodial activity against chloroquine-sensitive Plasmodium falciparum NF54 late 4/5 stage gametocytes assessed as reduction in ATP levels after 24 hrs by BacTiter-Glo reagent based bioluminescence assay; format: functional; details: NF54, 24 h
# Mus musculus [35] = assay: AUC (0 to infinity) in C57/Bl6 mouse at 2.5 mg/kg, iv by LC-MS method; format: ADME, organism-based; design: dose 2.5 mg/kg, time infinity, route intravenous; details: in vivo; in short: as §7
# Plasmodium berghei [36] = assay: Antimalarial activity against GFP-fused Plasmodium berghei ANKA infected in mouse assessed as protection against parasitemia at 3 mg/kg, po administered once daily for 4 days measured 30 days post infection by light microscopy; format: functional, organism-based; in short: as §2
# Plasmodium berghei [37] = assay: Antimalarial activity against GFP-fused Plasmodium berghei ANKA infected in mouse assessed as protection against parasitemia at 10 mg/kg, po administered once daily for 4 days measured 30 days post infection by light microscopy; format: functional, organism-based; in short: as §2
# Plasmodium berghei [38] = assay: Antimalarial activity against GFP-fused Plasmodium berghei ANKA infected in mouse assessed as protection against parasitemia at 50 mg/kg, po administered once daily for 4 days measured 30 days post infection by light microscopy; format: functional, organism-based; in short: as §2
# [39] = Tmax in C57/Bl6 mouse at 10 mg/kg, po administered via gavage by LC-MS method; format: ADME, organism-based; details: in vivo; in short: as §6
# [40] = Oral bioavailability in C57/Bl6 mouse at 10 mg/kg administered via gavage by LC-MS method; format: ADME, organism-based; details: in vivo; in short: as §6
# [41] = Half life in C57/Bl6 mouse at 2.5 mg/kg, iv by LC-MS method; format: ADME, organism-based; details: in vivo; in short: as §7
compound,measurement,setting,value
CCNCCNc1cc(-c2ccc(C(F)(F)F)cc2)c(C#N)c2nc3ccccc3n12.Cl,MSD,Plasmodium berghei [1],14 days
same,Activity,Plasmodium berghei [2],96%
same,MSD,Plasmodium berghei [3],7 days
same,MSD,Plasmodium berghei [4],4 days
same,MSD,Plasmodium berghei [5],14 days
same,Activity,Plasmodium berghei [6],38%
same,Activity,Plasmodium berghei [7],96%
same,MSD,Plasmodium berghei [8],14 days
same,Activity,Plasmodium berghei [9],81%
same,Activity,Plasmodium berghei [10],<40%
N#Cc1c(-c2ccc(C(F)(F)F)cc2)c(F)c(NCCN2CCC(O)C2)n2c1nc1ccccc12 (stereo not given),Activity,Huh-7,Non-Toxic
same,Activity,Plasmodium berghei [11],Active
same,Ratio IC50,Plasmodium falciparum [12],22
same,IC50,Ferriprotoporphyrin IX [13],120000 nM
same,IC50,Plasmodium falciparum [14],190 nM
same,inhibition,Ferriprotoporphyrin IX [15],inactive
same,solubility kinetic at 2 h,[16],80 µM
same,IC50,Plasmodium berghei [17],1420 nM
same,"remaining at 0.5 h, 1 µM",[18],37%
same,IC50,Plasmodium falciparum [19],170 nM
same,inhibition,Ferriprotoporphyrin IX [20],inactive
same,IC50,CHO,206000 nM
same,selectivity ratio,[21],1080
CCNCCNc1cc(-c2ccc(C(F)(F)F)cc2)c(C#N)c2nc3cc(Cl)c(Cl)cc3n12,MSD,Plasmodium berghei [1],30 days
same,MSD,Plasmodium berghei [22],30 days
same,Activity,Huh-7,Non-Toxic
same,MSD,Plasmodium berghei [23],18 days
same,Ratio IC50,Plasmodium falciparum [12],1.5 - 2
same,MSD,Plasmodium berghei [4],17 days
same,Activity,Plasmodium berghei [24],Active
same,IC50,Plasmodium falciparum [14],20 nM
same,AUC,Mus musculus [25],2.63 µM·h
same,Activity,Plasmodium berghei [7],98%
same,solubility kinetic at 2 h,[16],10 µM
same,Activity,Plasmodium berghei [26],99.7%
same,Vd,[27],26 L/kg
same,clearance,[28],21 mL/min/kg
same,Cmax,[29],70 nM
same,half-life,[30],15 h
same,"remaining at 0.5 h, 1 µM",[18],81%
same,IC50,Plasmodium falciparum [19],20 nM
same,Activity,Plasmodium berghei [31],99.6%
same,IC50,CHO,3390 nM
same,Ratio IC50,Plasmodium falciparum [32],1.2
same,"remaining at 0.5 h, 1 µM",[33],95%
same,IC50,Plasmodium falciparum [34],720 nM
same,selectivity ratio,[21],188
same,AUC,Mus musculus [35],4.27 µM·h
same,Activity,Plasmodium berghei [36],inactive
same,Activity,Plasmodium berghei [37],inactive
same,Activity,Plasmodium berghei [38],Active
same,Tmax,[39],10 h
same,bioavailability,[40],< 15%
same,half-life,[41],15 h
same,Activity,Plasmodium berghei [10],99.5%
